How the values were obtained:
[1] = rat, microsomes, 0.75 h, 1 µM
[2] = Intrinsic clearance in dog hepatocytes […] at 2 uM measured after 15 to 120 mins by LC-MS analysis; assay type: ADME, cell-based, Canis lupus familiaris, Hepatocyte; conditions: time 15-120 min
In short: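 Hepatocytes at 2×10^6 viable cells/mL, mixed with an equal volume of 2 μM compound in KHB buffer. Incubated at 37 °C and quenched with ACN at 0, 15, 30, 60 and 120 min. Analysed by LC/MS, with percent remaining from peak area ratio to internal standard against 0 min. Half-life from a single-phase exponential fit.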

[3] = Permeability across basolateral to apical side in human Caco-2 cells at 10 uM measured after 90 mins by LC-MS/MS analysis; assay type: ADME, cell-based
In short: (§1)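 Caco-2 monolayers grown 21–28 days on polycarbonate filter inserts, with TEER and Lucifer Yellow checked before and after. Compound at 10 μM in HBSS with 25 mM HEPES, pH 7.4. Run A→B and B→A at 37 °C for 90 min. Receiver and donor samples quantified by LC-MS/MS.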

[4] = Permeability across apical to basolateral side in human Caco-2 cells at 10 uM measured after 90 mins by LC-MS/MS analysis; assay type: ADME, cell-based
In short: as §1

[5] = human, microsomes, 0.75 h, 1 µM

SMILES | CLH [1] [mL/min] | further results
O=C(Cc1cccc(OC(F)(F)F)c1)Nc1ccc(CCCCc2nnc(NC(=O)Cc3ccccn3)s2)nn1 | 203 | 
O=C(Cc1cccc(OC(F)(F)F)c1)Nc1ccc(CCCCn2cc(C(=O)NCc3ccccn3)nn2)nn1 | 162 | 
CNC(=O)c1cn(C[C@H](F)CCc2ccc(NC(=O)Cc3cc(-c4cccc(OC(F)(F)F)c4)ccn3)nn2)nn1 |  | CLint [2]: 12 mL/min/kg; permeability [3]: 21 10^-6 cm/s; permeability [4]: 5.8 10^-6 cm/s
O=C(Cc1ccccc1)Nc1ccc(CCCCn2cc(C(=O)NCc3ccccc3)nn2)nn1 | 128 | 
CNC(=O)c1cn(C[C@H](F)CCc2ccc(NC(=O)Cc3cc(C(F)(F)F)ccn3)nn2)nn1 |  | CLH [5]: 0.2 mL/min
O=C(Cc1ccccn1)Nc1ccc(CCCCn2cc(C(=O)NCc3cccc(OC(F)(F)F)c3)nn2)nn1 | 283 | 

— ChEMBL document CHEMBL4673258, “Discovery of IPN60090, a Clinical Stage Selective Glutaminase-1 (GLS-1) Inhibitor with Excellent Pharmacokinetic and Physicochemical Properties” (J Med Chem, 2020)
